The entries come from a sample that favours hits as a whole.
HUVEC inhibit: blocks proliferation of human endothelial cells. HUVEC proliferation, CellTiter-Glo luminescence, 72 h; active compounds read low. viability, % at 10 µM (by protocol). hit rate 1.1% among 86,000. AID 648;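 active means viability at or below 30%; inactive means viability above 30%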
Lung fibro prol: blocks proliferation of human lung fibroblasts. hit rate 1.1% among 85,000. AID 719. viability, % at 10 µM. LL 47 human lung fibroblast viability, ATP luminescence; active compounds read low;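 active means viability at or below 50% in the single dose screen; inactive means viability above 50%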;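 further: compound exposure lasted 72 h before the ATP readout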
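Material: Human LL 47 lung fibroblast cells | Input: 1,150 cells/well | Buffer or medium: IMEM plus 15% FBS | Compound dosing: 0.1% DMSO in all compound wells | Times: Overnight cell rest, 72 h compound treatment at 37 °C | Signal: CellTiter-Glo luminescence measuring cellular ATP | Measure: % viability versus median cells-only luminescence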
H69AR growth 86K: growth inhibitors of human H69AR lung tumor cells | H69AR lung tumor viability, ATP luminescence, 72 h; active compounds read low | AID 598 | hit rate 6% among 85,000 | viability, % at 10 µM;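 active means viability at or below 40%; inactive means viability above 40%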;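 further: multidrug resistant small cell line overexpressing MRP-1 efflux transporter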
Pyk2 oligo antag: blocks oligomerization of human Pyk2 in cells | Q14289 | Q293 cells, Pyk2 FERM NanoBiT luminescence; active compounds read low | z-score (the deposit names both 25 µM and 10 µM) | hit rate 0.83% among 99,000 | AID 1347419;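 active means Z-score of -3 or lower, scaled per plate to the spread of control and sample wells; inactive means z-score above -3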;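 further: negative z-score means lost luminescence so less FERM oligomerization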
Target sequence (Q14289 whole entry, looked up): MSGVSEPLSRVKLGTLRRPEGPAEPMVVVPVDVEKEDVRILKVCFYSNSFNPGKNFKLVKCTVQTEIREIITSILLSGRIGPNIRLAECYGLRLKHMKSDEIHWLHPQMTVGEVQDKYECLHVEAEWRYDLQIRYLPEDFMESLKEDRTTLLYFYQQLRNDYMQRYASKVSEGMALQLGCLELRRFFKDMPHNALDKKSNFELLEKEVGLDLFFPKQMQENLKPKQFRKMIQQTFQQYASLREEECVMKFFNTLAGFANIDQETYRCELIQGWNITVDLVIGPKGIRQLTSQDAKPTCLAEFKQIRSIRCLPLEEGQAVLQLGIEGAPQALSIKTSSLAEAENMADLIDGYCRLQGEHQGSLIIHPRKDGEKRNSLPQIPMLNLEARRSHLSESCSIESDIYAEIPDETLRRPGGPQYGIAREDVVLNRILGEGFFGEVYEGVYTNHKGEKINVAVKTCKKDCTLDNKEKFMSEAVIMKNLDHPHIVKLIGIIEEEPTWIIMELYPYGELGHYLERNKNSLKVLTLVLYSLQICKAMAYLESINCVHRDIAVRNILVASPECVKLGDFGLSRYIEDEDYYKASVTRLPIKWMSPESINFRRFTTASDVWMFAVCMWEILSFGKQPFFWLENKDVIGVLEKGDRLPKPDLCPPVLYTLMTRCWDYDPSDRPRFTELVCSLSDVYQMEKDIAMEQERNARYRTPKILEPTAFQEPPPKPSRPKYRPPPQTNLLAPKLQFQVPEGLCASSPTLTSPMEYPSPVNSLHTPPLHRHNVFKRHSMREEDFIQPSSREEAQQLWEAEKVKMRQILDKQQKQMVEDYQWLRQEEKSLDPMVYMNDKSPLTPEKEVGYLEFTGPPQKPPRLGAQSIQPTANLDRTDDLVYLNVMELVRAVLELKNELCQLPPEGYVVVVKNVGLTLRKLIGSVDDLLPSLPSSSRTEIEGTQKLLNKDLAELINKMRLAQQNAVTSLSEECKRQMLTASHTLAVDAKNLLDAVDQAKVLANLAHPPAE
HCT116 bCat-KO: beta-catenin-lacking colon tumor cell growth suppression. HCT116 beta-catenin knockout viability, CellTiter-Glo, 60 h; active compounds read low. viability, % at 10 µM. hit rate 1.5% among 140,000. AID 818;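 active means viability at or under a set limit, the compound median less 4 SD, cut at about 6% in these data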
PTEN del growth: growth suppressors of cells with PTEN tumor suppressor deletion; HCT116 PTEN-null viability, CellTiter-Glo, 60 h; active compounds read low; viability, % at 10 µM; hit rate 1.2% among 140,000; AID 827;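 active means viability at or below a set limit, 4 SD under the median of all tested compounds, cut at about 3.7% in these data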;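 further: PTEN knockout HCT116 line with beta catenin targeted HCT116 as companion control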
Hits are given with their value; n = inactive; x = not tested or not shown.

SMILES	HUVEC inhibit	Lung fibro prol	H69AR growth 86K	Pyk2 oligo antag	HCT116 bCat-KO	PTEN del growth
c1ccc(COc2ccc(OCCN3CCCCC3)cc2)cc1	x	x	x	x	n	n
COc1cc(-c2nnc3sc(-c4ccco4)nn23)cc(OC)c1OC	n	n	18	n	n	n
CCN(CC(O)Cn1c2ccccc2c2ccccc21)S(=O)(=O)c1ccc(F)cc1 (stereo not given)	n	n	17.9	n	n	n
COc1cccc(C2C(C(=O)Nc3ccccc3)=C(C)N=c3s/c(=C/c4ccc(OCC(=O)O)cc4)c(=O)n32)c1 (stereo not given)	x	x	x	x	n	n
O=c1[nH]c(=O)n(Cc2ccco2)c2c1C(C(F)(F)F)(C(F)(F)F)N=C(C1CCCCC1)N2	n	n	n	n	n	n
O=C(NCc1ccccn1)c1ccc(CNS(=O)(=O)c2cccc(Cl)c2)cc1	x	x	x	x	n	n
CCn1c(Sc2nc(C)nc3scc(-c4cccs4)c23)n[nH]c1=O	n	n	2.8	n	n	n
O=C(Nc1nncs1)c1cccnc1Cl	x	x	x	x	n	n
CCNC(=O)CN(c1ccc(CC)cc1)S(C)(=O)=O	n	n	n	n	n	n
NS(=O)(=O)c1ccc(N2N=C(c3ccc(Br)cc3)CC2c2ccc(F)cc2)cc1 (stereo not given)	x	x	x	n	0.7	1.2
CCOc1ccc(N=C(NC#N)SCC(=O)NC2CC2)cc1	n	n	n	n	n	n
C=CCSc1cc(C)nc2c(-c3ccc(Cl)cc3)c(C)nn12	n	n	36	n	n	n
COc1ccc(CCC(=O)NCc2cn3ccsc3n2)cc1	n	n	n	n	x	x
COc1ccc(N(C(=O)C(C)C)S(=O)(=O)c2cccs2)cc1	n	n	17	n	n	n
O=[N+]([O-])c1cccc(/C=C/c2nc3ccc([N+](=O)[O-])cc3[nH]2)c1	x	x	x	n	n	3.7
O=S(=O)(Nc1cccc2cn[nH]c12)c1ccc(F)cc1	n	n	n	n	n	n
CSc1ccc(S(=O)(=O)N2CCN(Cc3ccc4c(c3)OCO4)CC2)cc1	n	n	n	x	n	n
CC(COc1ccccc1)N(CCCl)Cc1ccccc1 (stereo not given)	n	n	1.7	x	n	n
COc1ccccc1CNC(=S)NC1CCCC1	x	x	x	x	n	n
COc1ccccc1S(=O)(=O)Cc1ccc(C(=O)N2CCN(c3cccc(Cl)c3)CC2)o1	n	n	9.4	n	n	n
CCNc1nc(NCC)nc(N/N=C/c2ccc([N+](=O)[O-])o2)n1	x	x	x	n	n	n
Cc1ccc(S(=O)(=O)Nc2ccnc3ccccc23)cc1	n	n	n	n	n	n
O=C1c2ccccc2C(=O)N1Cc1nc2ccccc2c(=O)n1CCCn1ccnc1	n	n	n	n	n	n
COC(=O)c1cc(-c2ccccc2)n(CC(=O)O)c1C	n	n	n	n	n	n
COc1cccc(NC(=O)CSc2nc3n[nH]c(C)c3c(=N)n2-c2cccc(OC)c2)c1	n	n	n	n	n	n
SMILES	HUVEC inhibit	Lung fibro prol	H69AR growth 86K	Pyk2 oligo antag	HCT116 bCat-KO	PTEN del growth
Cc1ccccc1-c1cc2c(nn1)-c1ccccc1C2=O	3.2	13.7	16.8	n	3.4	n
COc1ccccc1NS(=O)(=O)c1cc([N+](=O)[O-])ccc1N/N=C/c1c(C)[nH]c2ccccc12	x	x	x	-3.1	n	n
O=C(C#Cc1cccc([N+](=O)[O-])c1)c1ccccc1	n	48	2.6	n	n	3.7
CCOc1ccccc1C(=O)Nc1ccc2nc(N3CCN(c4ncccn4)CC3)cc(C)c2c1	6.2	n	0.5	x	x	x
O=C(CNC(=O)c1ccccc1)N/N=C/c1ccc([N+](=O)[O-])o1	x	x	x	x	n	n
O=c1c(C(c2ccccc2)c2c(O)nc3n(c2=O)CCS3)c(O)nc2n1CCS2	x	x	x	x	n	n
Cc1cccc(N2CCN(C(=O)c3ccc(CS(=O)(=O)c4ccccc4C)o3)CC2C)c1 (stereo not given)	n	n	25	n	n	n
Cc1ccc(NC(=O)Nc2nnc(CSCCOc3ccc(Cl)cc3)s2)cc1	x	x	x	x	n	n
Cc1ccc(C)c(N2CCN(CCCNC(=O)Cn3cc4c(n3)CCCCC4)CC2)c1	22	n	n	x	2.1	1.7
CCOC(=O)C1C(=O)C=C(c2cccc(NS(C)(=O)=O)c2)CC1c1ccco1 (stereo not given)	n	n	37.0	n	n	n
COc1ccc(C2=Nn3c(nnc3-c3ccncc3)SC2)cc1OC	x	x	x	n	n	n
COC(=O)c1nn(-c2ccccc2)nc1-c1nn(-c2ccccc2)nc1C(=O)OC	n	n	26	n	n	n
CC(C)N=c1scc(-c2ccco2)n1/N=C/c1ccc(O)c(O)c1	n	48	31	n	n	n
O=C(Nc1cccnc1)c1c(O)c2cccc3c2n(c1=O)CC3	n	n	15	n	n	n
Cc1ccc2c(CN3CCN(CCO)CC3)cc(=O)oc2c1C	n	n	n	-3.5	n	n
O=[N+]([O-])c1ccc(NC(=S)NCCc2ccc(Cl)cc2)cc1	x	x	x	n	3.5	2.9
CCOC(=O)c1c(NC(=O)c2cnn3c2NC(c2cccc(OC)c2)CC3C(F)(F)F)sc2c1CCCC2 (stereo not given)	x	x	x	x	n	n
CCOC(=O)c1c(C)[nH]c(C(=O)COC(=O)CSCC(=O)N(CC)CC)c1C	n	n	n	n	n	n
O=C(CCCO)CCCCCCCCC[C@H]1N[C@H](CO)[C@@H](O)[C@@H]1O	x	x	x	x	n	n
Cc1ccc(N(CC(=O)N/N=C/c2cc(C)n(-c3ccccc3C)c2C)S(C)(=O)=O)cc1	x	x	x	x	n	n
Cc1ccc2nc(C)/c(=N\O)c(C)nc2c1	n	n	6.8	n	n	n
CCOC(=O)N1CCN(c2ncnc3c2[nH]c2ccc(F)cc23)CC1	x	x	x	-3.03	n	n
CC(=O)NS(=O)(=O)c1ccc(NC(=O)/C=C/c2cn(-c3ccccc3)nc2-c2ccccc2)cc1	x	x	x	x	n	n
Fc1ccc2[nH]c3c(N4CCN(c5ccccc5)CC4)ncnc3c2c1	n	n	n	-3.37	n	n
COC(=O)c1cc(NC(=O)c2c(Cl)nc3sccn23)cc(C(=O)OC)c1	n	6.7	36	n	n	n
SMILES	HUVEC inhibit	Lung fibro prol	H69AR growth 86K	Pyk2 oligo antag	HCT116 bCat-KO	PTEN del growth
Cc1ccc(S(=O)(=O)N2C(=S)SCC2(C)C)cc1	n	n	n	x	n	n
O=C(NCc1ccccc1)c1c(O)c2cccc3c2n(c1=O)CCC3	n	n	n	n	n	n
O=C1C2CSCN2C(=O)CN1CCCN1CCN(C(c2ccccc2)c2ccccc2)CC1 (stereo not given)	x	x	x	x	n	n
O=C1CCCC(=O)C1=C1SCCS1	x	x	x	x	n	n
Cn1cc(-c2nnc(-c3ccccc3)o2)c2ccccc21	18	n	n	n	n	n
Cc1ccc(-n2nnnc2SCC(=O)Nc2ccc3c(c2)COC3=O)cc1C	n	27.3	n	n	n	n
O=[N+]([O-])c1ccc(/C=N/Nc2nc(N3CCCC3)nc(N3CCCC3)n2)o1	6.8	n	26	n	n	n
Cc1cccc(C)c1NS(=O)(=O)c1ccc2c(c1)C(=O)c1ccccc1C2=O	x	x	x	n	n	n
O=S(=O)(c1ccc2c(c1)OCCO2)N1CCC(c2nc3ccccc3s2)CC1	n	n	n	-3.1	n	n

High-throughput results as filed in PubChem BioAssay.
